# In PubChem BioAssay AID651723 (Broad Institute, 2012):
# Where “and” joins values, the source holds several entries; their conditions need not be identical. Equal values may be shown once. Screen size: about 350,000 compounds; about 740 (0.21%) were called active. The sample as a whole holds a higher share of actives than the screen did. Unmarked numbers belong to inactive results.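 The calls were made as follows: active = every replicate reaching activation of at least 50%, whatever the mean replicate activation; inconclusive = replicates that disagree or another doubt; inactive = the rest.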
# Assay: compounds raising PGC1a acetylation signal, primary screen, PGC1a modulator project, cell-based, U2OS, AlphaScreen, signal-increasing mode (AID 651723)
# Conditions: overnight, at 15.6 µM, stronger effect = higher value
# Method in brief: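 Test system: U2OS cells expressing flag-PGC1a plus GCN5; Amount: 7000 U2OS cells per well; Compound: single test concentration per compound; Incubation: compound overnight at 37 °C, each detection step 1 h RT; Signal: AlphaScreen lysate read.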
row,Compound,activation
1,C[C@H](CO)N1C[C@H](C)[C@@H](CN(C)Cc2cccnc2)Oc2cc(C3=CCCC3)ccc2S1(=O)=O,-50.5%
2,N#Cc1ccc(C(c2ccc(C#N)cc2)n2cncn2)cc1,-48.6%
3,COc1ccc(S(=O)(=O)N2CCN(C(=O)c3cccs3)CC2)cc1OC,-44%
4,C[C@H]1CN([C@@H](C)CO)C(=O)c2cc(C#Cc3ccc(F)cc3)cnc2O[C@@H]1CN(C)C(=O)Nc1ccc(F)cc1,-44%
5,CN1/C(=C\C(=O)c2oc3ccccc3c2N)C(C)(C)c2ccccc21,-86.9%
6,Cc1cc(C)c(S(=O)(=O)NCC2CCC(C(=O)NCc3ccc4c(c3)OCO4)CC2)c(C)c1 (stereo not given),-43.2%
7,Cc1cc(C(=O)N/N=C\C(Br)=C\c2ccccc2)c(C)o1,85.5% (active)
8,NC(=NC(=O)c1ccccc1)N1CCOCC1,-84.1%
9,Cc1cccc(C2C3=C(CCCC3=O)N=C3c4ccccc4C(=O)C32)c1 (stereo not given),80% (active)
10,COCCNC(=O)CSc1nc2c(n1-c1ccccc1)CCCC2,-43.7%
11,Clc1ccc(-c2nnc(-c3ccccc3)nc2N2CCSCC2)cc1,80.9% (active)
12,COc1cc(NC(=O)c2[nH]cnc2C(N)=O)cc(C(=O)Nc2cccc(C(F)(F)F)c2)c1,-62.8%
13,Cc1noc(C)c1S(=O)(=O)N(C)C[C@H]1Oc2ccc(NS(=O)(=O)c3cccs3)cc2C(=O)N([C@H](C)CO)C[C@H]1C,-48%
14,CCN(CC)C(=O)c1ccc(O)c(OC)c1,-55.9%
15,O=C(NC1=CC(=O)c2ccccc2C1=O)c1ccccc1,-80.8%
16,CN1OC[C@@H]2CN(S(=O)(=O)c3cccc4ccccc34)[C@H](c3ccc(N4CCCCC4)cc3)C[C@@H]21,-47.9%
17,Cc1cccc(NC(=O)c2ccc([N+](=O)[O-])o2)c1,149% (active)
18,CC(C)C#Cc1cnc2c(c1)C(=O)N([C@@H](C)CO)C[C@@H](C)[C@@H](CN(C)C(=O)CN1CCOCC1)O2,-58.3%
19,CC(C)(C)c1cc(C(=O)N/N=C/c2ccc([N+](=O)[O-])s2)n[nH]1,80.1% (active)
20,CCn1c(/C=C/c2ccc([N+](=O)[O-])o2)nc2ccccc2c1=O,149% (active)
21,CCOC(=O)c1c(NC(=O)CSc2cn(CC)c3ccccc23)sc2c1CCC2,67.2% (active)
22,CC(C)CCNc1nc(N2CCCC2)c2c(c1C#N)CCN(C)C2,102% (active)
23,Cc1nc(SCC(=O)NC2CCCC2)[nH]c(=O)c1C,-42.3%
24,COc1ccc(NC(=O)C2(C)Cc3c(-c4cccc(NC(C)=O)c4)ccnc3O2)cc1 (stereo not given),71.2% (active)
25,COCC(=O)Nc1ccc2c(c1)OC[C@H](C)N(C(=O)c1ccccc1F)C[C@H](C)[C@H](OC)CN(C)C2=O,-42.9%

row,Compound,activation
1,O=C(NCc1ccccc1)C(c1ccccc1)N(C(=O)c1csnn1)c1ccc(F)cc1 (stereo not given),85.7% (active)
2,COCC(=O)Nc1ccc2c(c1)OC[C@@H](C)N(CCc1ccccc1)C[C@H](C)[C@@H](OC)CN(C)C2=O,-52.2%
3,C=CCn1c(=NC(=O)c2ccc(S(=O)(=O)N3CCCC3)cc2)sc2cc(NC(C)=O)ccc21,-51.1%
4,CCc1cc2c(N3CCN(c4nnc(CC)s4)CC3)ncnc2s1,53.5% (active)
5,CN(C)c1ccc(-n2cccc2/C=N/n2cnnc2)cc1,-55.5%
6,N#Cc1cccc(NC(=O)COC(=O)c2ccccc2C(=O)c2ccc(Cl)c([N+](=O)[O-])c2)c1,-46.9%
7,CCOCCc1nn2c(=O)cc(CSCC(=O)Nc3cccc(C)c3C)nc2s1,-38.7%
8,O=S(=O)(c1ccc(Br)cc1)n1ccc2ccccc21,-40.2%
9,COc1ccc(-c2cc(=O)c3c(O)cc(O[C@@H]4O[C@H](CO[C@@H]5O[C@@H](C)[C@H](O)[C@@H](O)[C@H]5O)[C@@H](O)[C@H](O)[C@H]4O)cc3o2)cc1O,-49.5%
10,Cc1ccc(-c2c[n+](CC(=O)Nc3ccccc3)c3n2CCC3)cc1,-43.3%
11,Cc1[nH]c(=O)c(C(=O)/C=C/c2ccccc2)c2c1CCCC2,-53.2%
12,NC(=O)N/N=C\c1cccs1,-76.7%
13,CC(C)c1cc(C(=O)N/N=C/C(Br)=C/c2ccccc2)n[nH]1,125% (active)
14,CCCCC(=O)Nc1ccc(C(=O)NCCCn2ccnc2)cc1,71.6% (active)
15,N#Cc1c(N)nc2c3c(sc(=N)c2c1N)NC(=O)CC3c1ccccc1Cl (stereo not given),67.8% (active)
16,c1ccc2c(-c3nn4nnnc4c4ccccc34)cccc2c1,71% (active)
17,O=C(/C=C/Sc1ncn[nH]1)c1ccc(Cl)cc1,109% (active)
18,Cc1cc(C)c2c(-n3cccc3)c(C(=O)NNS(=O)(=O)c3ccc(F)cc3)sc2n1,132% (active)
19,C[C@@H]1CCCCO[C@@H](CN(C)CC2CC2)[C@@H](C)CN([C@H](C)CO)C(=O)c2cc(NC(=O)C3CCCCC3)ccc2O1,-52.5%
20,CCc1ccc(NC(=O)Nc2ccncc2)cc1,-48.9%
21,CC(C)NC(=O)Nc1ccc2c(c1)C(=O)N([C@@H](C)CO)C[C@@H](C)[C@H](CN(C)S(=O)(=O)c1ccccc1)OCCCC[C@@H](C)O2,-124%
22,O=C1CN(S(=O)(=O)Cc2ccccc2)C[C@@H]2[C@@H](c3ccc(C#Cc4cccc(F)c4)cc3)[C@@H](CO)N12,60.3% (active)
23,S=C1NC(c2ccccc2)=NCN1c1ccc(Br)cc1,-80.9%
24,CC[C@H]1CN2CCc3cc(OC)c(OC)cc3[C@@H]2C[C@@H]1C[C@H]1NCCc2cc(OC)c(OC)cc21,-83.7%
25,Cn1c2c(c(=O)n(C)c1=O)C(c1cccc(F)c1)C(C#N)=C(N)O2 (stereo not given),-80.9%

row,Compound,activation
1,O=S(=O)(NCc1ccccc1Br)c1ccccc1Br,55.2% (active)
2,Cc1cc(C)cc(N(CC(=O)Nc2c(C)n(C)n(-c3ccccc3)c2=O)S(C)(=O)=O)c1,-49.5%
3,COc1ccc(C2CC(c3cccs3)=NN2c2nc(C)c(C(C)=O)s2)cc1OC (stereo not given),83.1% (active)
4,Cc1csc(NC(=O)NC2(C(F)(F)F)Oc3ccccc3O2)n1,74.6% (active)
5,O=C(Nc1cccc(Cl)c1)c1cncn1-c1ccc(F)cc1,-44.8%
6,Cc1oc2c(c1C(=O)N1CCOCC1)C(=O)c1ccccc1C2=O,-42.9%
7,CC(C)C(OC(=O)c1cccs1)C(=O)NC1CCCCC1 (stereo not given),90.6% (active)
8,Cc1nc(Nc2ccc3c(c2)OCCO3)c2nnn(Cc3ccccc3Cl)c2n1,-56.2%
9,Cc1cc(C(=O)NNS(=O)(=O)c2ccccc2C(F)(F)F)nn1C(C)(C)C,259% (active)
10,O=[N+]([O-])c1c(NCCO)cc(Sc2nc3ccccc3s2)c2nonc12,-45%
11,CCOC(=O)c1ccc2[nH]c(C)c(CN3CCN(C)CC3)c(=O)c2c1,-59.3%
12,CCOC(=O)C1=CC[C@@H](c2ccccc2)N(S(=O)(=O)c2ccc(C)cc2)[C@H]1c1ccc(CC)cc1,75.7% (active)
13,N#Cc1ccc(-c2ccc(C3[C@@H]4CN(S(=O)(=O)c5ccc(F)cc5)C[C@H]3N4)cc2)cc1 (stereo not given in full),-58.1%
14,CCc1ccc(NC(=O)CSc2nnc(-c3cnccn3)n2Cc2ccco2)cc1,-45.6%
15,CCOC(=O)CSc1nccc(N(C)C)c1C#N,-9.86%
16,COc1ccc(Oc2c(Cl)cnn(-c3ccccc3)c2=O)cc1,112% (active)
17,CCOc1ccccc1CN1CCN(C2CCC2)CC1CCO (stereo not given),-74.8%
18,Cc1cc(C)n(-c2nc(O)cc(=O)[nH]2)n1,-36.3%
19,Cc1cc(C)nc(S/C=C/C(=O)c2ccccc2)n1,63.2% (active)
20,N#Cc1ccc(-c2ccc([C@@H]3[C@H]4CNC[C@@H]3N4Cc3ccc4c(c3)OCO4)cc2)cc1,-48.1%
21,Cc1cccc(-c2ccc(C3[C@@H]4CN(C(=O)Nc5ccc(C(F)(F)F)cc5)C[C@H]3N4)cc2)c1 (stereo not given in full),-92.4% and -92.8%
22,Cc1noc(C)c1S(=O)(=O)Nc1ccc2c(c1)C(=O)N([C@@H](C)CO)C[C@@H](C)[C@@H](CN(C)S(=O)(=O)c1ccccc1)O2,-50.3%
23,CC(C)Cc1nn2c(=O)cc(O)nc2s1,-40.3%
24,Cc1ccc(S(=O)(=O)Nc2ccc3c(c2)C(=O)N([C@H](C)CO)C[C@H](C)[C@H](CN(C)C(=O)NC(C)C)OCCCC[C@@H](C)O3)cc1,-41.5%
25,C[C@@H]1CCCCO[C@@H](CN(C)CC2CC2)[C@H](C)CN([C@H](C)CO)C(=O)c2cc(NS(=O)(=O)c3ccccc3)ccc2O1,-56.4%

row,Compound,activation
1,O=S(=O)(O)c1nc2ccccc2n1Cc1ccc(Cl)cc1,-47.2%
2,Cc1nc2ccccc2c(=O)n1NC(=O)c1ccc(Cl)c([N+](=O)[O-])c1,-44.8%
3,COc1ccc(C#Cc2ccc([C@H]3[C@@H](CO)N4CCCCN(C(=O)Nc5ccccc5)C[C@H]34)cc2)cc1,77.7% (active)
4,CC(=O)NC1CCN(CC(=O)Nc2nccs2)CC1,-50.3%
5,COc1ccc(C(=O)/C=C/c2cccnc2)c(OC)c1,70.7% (active)
6,O=C(Nc1ccc2c(c1)OCO2)N[C@H]1CC[C@H](CCNC(=O)C2CCC2)O[C@@H]1CO,-46.2%
7,N=C1C(c2nc3ccccc3s2)=C(O)CN1NC(=O)c1ccc([N+](=O)[O-])cc1,-100%
8,COc1ccc(C(=O)Nc2nc(-c3ccc(OC)cc3)c(-c3ccc([N+](=O)[O-])cc3)s2)cc1,55.6% (active)
9,CC/C(=N\NC(=O)c1ccccc1Cl)c1ccc(Br)s1,-82.8%
10,O=C(CSc1nnc(Cn2cnc3ccccc32)o1)c1ccccc1,59.8% (active)
11,COc1ccc(-c2ccc(CCC(=O)O)n2NC(=O)c2ccc(C(C)(C)C)cc2)cc1,-43.5%
12,COc1ccc(CC(NC(C)=O)C(=O)N2CCN(C(=O)Nc3cccc(Cl)c3)CC2)cc1OC (stereo not given),-50.7%
13,C[C@H](CO)N1C[C@H](C)[C@H](CN(C)Cc2ccc(C(=O)O)cc2)Oc2ncc(-c3ccccc3)cc2C1=O,-41.5%
14,COc1ccc(N(Cc2cc3cc(OC)ccc3[nH]c2=O)S(C)(=O)=O)cc1,69.9% (active)
15,CN1CCc2c(sc3c2c(NCc2ccco2)nc2nnnn23)C1,-44.7%
16,NC(=O)Cc1ccc2c(c1)[nH]c1ccccc12,116% (active)
17,COc1cccc(CNC(=O)CCC2CCCN(Cc3ccc(OC(F)F)cc3)C2)c1 (stereo not given),-52.5%
18,O=C(Cc1ccccc1)N1N=C(c2ccncc2)CC1(O)C(F)(F)F (stereo not given),-50%
19,Cc1cccc(CS(=O)(=O)c2ncc(Cl)c(C(=O)Nc3ccc(F)cc3)n2)c1,138% (active)
20,O=[N+]([O-])c1ccc(C=Nc2ccc(Cl)cc2Cl)s1,68.4% (active)
21,COc1ccc(NC(=O)/C(Cl)=C(/Cl)S(=O)Cc2ccc(C)cc2)cn1 (stereo not given),-69.3%
22,COc1ccc(C(=O)NN(C)c2nc(-c3ccccc3)cc(C)c2S(C)(=O)=O)cc1,87.7% (active)
23,CCOC(=O)c1c(-c2ccc(C)cc2C)csc1NC(=O)CSc1nnnn1C,-46.2%
24,CC1(C)CCSC(/C=C/c2ccccc2)=N1,183% (active)
25,CCc1ccc(N2CC(O)=C(c3nc4ccccc4c(=O)[nH]3)C2=N)cc1,165% (active)
